The source of these data is ChEMBL document CHEMBL2150892, “Neuroprotective Tri- and Tetracyclic BChE Inhibitors Releasing Reversible Inhibitors upon Carbamate Transfer” (ACS Med Chem Lett, 2012).

The source made the active and inactive calls. No cut-off for these calls is given here.

A short description of assay [1]: Selectivity ratio of IC50 for Electric eel AChE to IC50 for equine serum BChE. Put shortly:
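Selectivity ratio calculated as IC50(AChE)/IC50(BChE). AChE was from electric eel and BChE from equine serum. Each IC50 is a mean of at least three independent determinations.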

The target of assay [2] is T1, Acetylcholinesterase (Electrophorus electricus, UniProt O42275). The assay is described as follows: Inhibition of Electric eel AChE using acetylthiocholine as substrate after 2 mins. In short, it runs like this: (§1)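 Enzyme sources were electric eel AChE and equine serum BChE. Values are means of at least three independent determinations.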
Assay [3] concerns the target T2, Cholinesterase (Equus caballus, UniProt P81908). Kind of assay: Inhibition of equine serum BChE using acetylthiocholine as substrate after 2 mins. In short, it runs like this: as §1
A short description of assay [4]: Antioxidant activity assessed as trolox equivalents of peroxyl radical scavenging activity by ORAC assay. In kind it is functional. In short, it runs like this: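 ORAC assay: measures how well each compound protects fluorescein from destruction by peroxyl radicals. Capacity is expressed as trolox equivalents, with trolox as the reference.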
The test system of assay [5] is HT-22. The assay is described as follows: Neuroprotective activity against glutamate-induced oxidative stress in mouse HT22 cells assessed as reduction of intracellular ROS formation at 5 uM after 24 hrs by MTT assay. In kind it is functional, cell-based. In short, it runs like this: (§2)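 Murine hippocampal HT-22 cells, which lack ionotropic glutamate receptors, were challenged with extracellular glutamate to cause oxidative (oxytotic) cell death. Compounds were tested at 10 μM and 5 μM against this glutamate-induced toxicity.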

For assay [6], the system named is HT-22. The assay is described as follows: Neuroprotective activity against glutamate-induced oxidative stress in mouse HT22 cells assessed as reduction of intracellular ROS formation at 10 uM after 24 hrs by MTT assay. It is filed as functional, cell-based. In short, it runs like this: as §2
For orientation: Tetrazolium assays rely on reduction of a dye to a coloured formazan, in cell work by metabolically active cells.

Assay [7] deals with Acetylcholinesterase (Electrophorus electricus) (UniProt O42275). The assay is described as follows: Inhibition of Electric eel AChE using acetylthiocholine as substrate at 100 uM after 2 mins. Put shortly: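 Enzyme sources were electric eel AChE and equine serum BChE. Values are means of at least three independent determinations. Single-point entries are % inhibition at 100 μM.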

The target is the same in assay [8]. The assay is described as follows: Time dependent inhibition of Electric eel AChE assessed as stability constants of inhibitor-enzyme complex using acetylthiocholine as substrate at 10 to 50 nM after 60 mins.
Assay [9] concerns the target T2, Cholinesterase. Kind of assay: Time dependent inhibition of equine serum BChE assessed as stability constants of inhibitor-enzyme complex using acetylthiocholine as substrate after 60 mins.
In assay [10] the target is T1, Acetylcholinesterase. The assay is described as follows: Time dependent inhibition of Electric eel AChE assessed as stability constants of inhibitor-enzyme complex using acetylthiocholine as substrate after 60 mins.

T2 sequence (P81908 whole entry): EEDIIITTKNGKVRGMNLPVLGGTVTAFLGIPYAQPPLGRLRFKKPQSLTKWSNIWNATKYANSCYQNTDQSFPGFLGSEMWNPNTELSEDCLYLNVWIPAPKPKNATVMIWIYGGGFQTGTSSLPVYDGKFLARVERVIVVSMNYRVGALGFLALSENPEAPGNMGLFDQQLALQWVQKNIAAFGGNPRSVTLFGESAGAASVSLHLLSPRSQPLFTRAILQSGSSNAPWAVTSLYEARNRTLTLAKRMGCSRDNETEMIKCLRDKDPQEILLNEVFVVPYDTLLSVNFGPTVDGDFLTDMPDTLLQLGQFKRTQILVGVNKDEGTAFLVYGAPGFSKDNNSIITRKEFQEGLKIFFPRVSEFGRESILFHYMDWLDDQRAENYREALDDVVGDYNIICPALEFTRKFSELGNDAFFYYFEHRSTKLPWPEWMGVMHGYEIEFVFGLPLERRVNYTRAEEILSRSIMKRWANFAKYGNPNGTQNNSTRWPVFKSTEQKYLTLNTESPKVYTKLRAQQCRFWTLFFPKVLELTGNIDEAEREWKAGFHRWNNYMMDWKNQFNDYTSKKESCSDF
T1 sequence (O42275 whole entry): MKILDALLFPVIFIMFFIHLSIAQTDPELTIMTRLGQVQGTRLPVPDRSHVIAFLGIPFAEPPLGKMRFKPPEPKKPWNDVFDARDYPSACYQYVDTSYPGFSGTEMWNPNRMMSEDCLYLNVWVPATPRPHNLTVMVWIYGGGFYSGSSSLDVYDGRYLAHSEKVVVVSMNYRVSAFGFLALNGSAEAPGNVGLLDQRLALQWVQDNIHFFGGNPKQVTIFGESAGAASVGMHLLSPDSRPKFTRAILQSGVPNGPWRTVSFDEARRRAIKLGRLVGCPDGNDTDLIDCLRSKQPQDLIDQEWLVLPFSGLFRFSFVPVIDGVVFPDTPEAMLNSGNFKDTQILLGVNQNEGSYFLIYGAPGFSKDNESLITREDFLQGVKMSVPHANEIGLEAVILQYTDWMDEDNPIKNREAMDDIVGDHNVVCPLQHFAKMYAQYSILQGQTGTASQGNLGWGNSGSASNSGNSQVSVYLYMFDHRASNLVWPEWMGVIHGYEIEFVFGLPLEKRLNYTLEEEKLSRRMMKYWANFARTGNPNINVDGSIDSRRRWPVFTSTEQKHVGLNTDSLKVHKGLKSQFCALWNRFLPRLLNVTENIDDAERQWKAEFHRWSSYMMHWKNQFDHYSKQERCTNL
Sequence of Acetylcholinesterase (Electrophorus electricus) (O42275 24-633 limits assumed): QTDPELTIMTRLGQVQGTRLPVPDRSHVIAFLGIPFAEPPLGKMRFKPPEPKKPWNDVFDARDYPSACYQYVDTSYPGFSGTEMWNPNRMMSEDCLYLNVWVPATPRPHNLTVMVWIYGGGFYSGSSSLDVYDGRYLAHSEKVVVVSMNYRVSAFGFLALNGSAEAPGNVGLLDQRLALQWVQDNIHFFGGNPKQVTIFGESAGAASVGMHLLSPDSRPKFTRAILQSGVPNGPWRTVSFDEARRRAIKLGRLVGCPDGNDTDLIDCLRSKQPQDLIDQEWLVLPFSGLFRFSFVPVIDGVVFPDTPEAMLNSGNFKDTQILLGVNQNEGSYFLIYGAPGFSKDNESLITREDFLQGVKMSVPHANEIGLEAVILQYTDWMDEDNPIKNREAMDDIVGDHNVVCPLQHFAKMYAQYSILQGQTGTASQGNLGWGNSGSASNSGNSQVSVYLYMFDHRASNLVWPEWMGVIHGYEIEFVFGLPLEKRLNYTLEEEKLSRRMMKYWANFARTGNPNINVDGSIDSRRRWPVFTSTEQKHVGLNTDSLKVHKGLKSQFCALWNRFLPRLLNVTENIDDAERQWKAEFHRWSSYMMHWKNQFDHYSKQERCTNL

As to `COc1cccc(NC(=O)Oc2ccc3c(c2)CN2CCCC2N3C)c1` (configuration not stated), the Ratio IC50 in [1] came out at 5.3. The values for the IC50 at Acetylcholinesterase [2] (read-out: IC50) and on Cholinesterase [3] (read-out: IC50) were 40.2 µM and 7.52 µM, respectively.

For `COc1cccc(NC(=O)Oc2ccc3c(c2)CN2CCc4ccccc4C2N3C)c1` (configuration not stated), the Ratio IC50 in [1] is greater than 900. In addition, the IC50 on Cholinesterase [3] (read-out: IC50) was determined as 0.218 µM.

`Cc1ccccc1NC(=O)Oc1ccc2c(c1)CN1CCc3ccccc3C1N2C` (configuration not stated): in assay [1], the Ratio IC50 is greater than 1350. Moreover, the IC50 at Cholinesterase [3] (read-out: IC50) was found to be 0.144 µM.

Consider `CCCCCCCNC(=O)Oc1ccc2c(c1)CN1CCCC1N2C` (configuration not stated), for which the Ratio IC50 in [1] amounted to 16.6. Also, the Ratio in [4] is 1.03. The result in the assay with HT-22 [5] and in the assay with HT-22 [6] was Active. Moreover, the IC50 was 32.3 µM on Acetylcholinesterase [2] (read-out: IC50) and 1.95 µM at Cholinesterase [3] (read-out: IC50).

For the molecule `COc1ccc2c(c1)CN1CCc3ccccc3C1N2C` (configuration not stated), in assay [1], the Ratio IC50 turned out to be 4.2. Also, the Ratio in [4] turned out to be 0.51. Further, the result in the assay on HT-22 [5] was inactive. Further, the results for the IC50 at Acetylcholinesterase [2] (read-out: IC50) and at Cholinesterase [3] (read-out: IC50) were 232 µM and 55.6 µM, respectively.

Consider `CN1c2ccc(O)cc2CN2CCc3ccccc3C21` (configuration not stated), for which, in assay [1], the Ratio IC50 came to 2.5. In [4], the Ratio was 2.87. In addition, the result with HT-22 [5] and with HT-22 [6] was Active. In addition, the IC50 at Acetylcholinesterase [2] (read-out: IC50) was 110 µM; on Cholinesterase [3] (read-out: IC50), 44.3 µM.

Turning to `CN1c2ccc(O)cc2CN2CCCc3ccccc3C21` (configuration not stated), in assay [1], the Ratio IC50 was 5.2. The Ratio in assay [4] was determined as 2.48. For the same molecule, the result in the assay on HT-22 [5] and in the assay with HT-22 [6] was Active. Moreover, the values for the IC50 on Acetylcholinesterase [2] (read-out: IC50) and on Cholinesterase [3] (read-out: IC50) were 37.8 µM and 7.3 µM, respectively.

For the molecule `CCCCCCCNC(=O)Oc1ccc2c(c1)CN1CCc3ccccc3C1N2C` (configuration not stated), the inhibition entry in assay [7] and in assay [8] was “inactive” throughout. The Ratio IC50 in assay [1] was greater than 15000. Further, the Ratio in assay [4] came out at 0.3. For the same molecule, the Ki at Cholinesterase [9] was found to be 0.0127 µM. For the same molecule, the result in the assay with HT-22 [6] was Active. Besides, the IC50 on Cholinesterase [3] (read-out: IC50) is 0.06 µM.

With `Cc1ccccc1NC(=O)Oc1ccc2c(c1)CN1CCCC1N2C` (configuration not stated), the Ratio IC50 in assay [1] turned out to be 16.1. The IC50 at Acetylcholinesterase [2] (read-out: IC50) came to 66.3 µM; on Cholinesterase [3] (read-out: IC50), 4.11 µM.

With `CC(C)c1ccc(NC(=O)Oc2ccc3c(c2)CN2CCc4ccccc4C2N3C)cc1` (configuration not stated), the Ratio IC50 in [1] was greater than 1500. For the same molecule, the IC50 at Cholinesterase [3] (read-out: IC50) turned out to be 0.131 µM.

As for `CN1c2ccccc2CN2CCc3ccccc3C21` (configuration not stated), the Ratio IC50 in assay [1] is 3.3. For the same molecule, the Ratio in assay [4] is 0.92. Also, the outcome in the assay on HT-22 [6] was inactive. Further, the IC50 amounted to 145 µM at Acetylcholinesterase [2] (read-out: IC50) and 44 µM at Cholinesterase [3] (read-out: IC50).

With `CN1c2ccccc2CN2CCCc3ccccc3C21` (configuration not stated), in assay [1], the Ratio IC50 is greater than 8.4. Also, the IC50 on Cholinesterase [3] (read-out: IC50) amounted to 23.7 µM.

In the case of `CN1c2ccccc2CN2CCCC21` (configuration not stated), the Ratio IC50 in assay [1] was 3.4. The values for the IC50 at Acetylcholinesterase [2] (read-out: IC50) and on Cholinesterase [3] (read-out: IC50) were 131 µM and 38.9 µM, respectively.

For `CCCCCCCNC(=O)Oc1ccc2c(c1)CN1CCCc3ccccc3C1N2C` (configuration not stated), the Ratio IC50 in assay [1] is greater than 4000. In assay [4], the Ratio amounted to 0.86. In addition, the result with HT-22 [6] was Active. The IC50 on Cholinesterase [3] (read-out: IC50) worked out at 0.046 µM.

Turning to `CC(C)c1ccc(NC(=O)Oc2ccc3c(c2)CN2CCCC2N3C)cc1` (configuration not stated), the Ratio IC50 in assay [1] was greater than 66.6. Also, the IC50 at Cholinesterase [3] (read-out: IC50) was 3 µM.

As to `COc1ccc2c(c1)CN1CCCc3ccccc3C1N2C` (configuration not stated), in [1], the Ratio IC50 was greater than 6.7. Further, in assay [4], the Ratio was 1.2. Further, on Cholinesterase [3] (read-out: IC50), the IC50 came out at 29.7 µM.

Regarding `CCN(C)C(=O)Oc1ccc2c(c1)CN1CCc3ccccc3C1N2C` (configuration not stated), the Ki worked out at 1.12 µM on Acetylcholinesterase [10] and 0.275 µM at Cholinesterase [9]. The Ratio IC50 in [1] came to 54.2. The Ratio in assay [4] turned out to be 0.65. Further, in the assay on HT-22 [6], the outcome was inactive. Further, the IC50 was 24.4 µM on Acetylcholinesterase [2] (read-out: IC50), 234 µM on Acetylcholinesterase [2] (read-out: pIC50 (converted)), 0.45 µM at Cholinesterase [3] (read-out: IC50) and 24.5 µM at Cholinesterase [3] (read-out: pIC50 (converted)).

For `CN1c2ccc(O)cc2CN2CCCC21` (configuration not stated), the Ratio IC50 in assay [1] worked out at 0.75. Further, in assay [4], the Ratio stood at 3.43. Also, the result with HT-22 [5] and in the assay with HT-22 [6] was Active. The IC50 on Acetylcholinesterase [2] (read-out: IC50) is 30.6 µM; on Acetylcholinesterase [2] (read-out: pIC50 (converted)), 30.2 µM; at Cholinesterase [3] (read-out: IC50), 41 µM.
